# Screening results from PubChem BioAssay.
# Hits are enriched below; roughly 5.4% of the tested compounds scored in any of these assays.
# tolC growth inh: growth inhibitors of E. coli BW25113 tolC mutant | OD615 | 2.2% of 65,000 active | AID 573 | growth inhibition, % at 10 µM (by protocol);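 active = growth inhibition at or above a cutoff equal to the mean over every tested compound plus 3 SD, cut at about 60% in these data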;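 also: growth measured after 20 h incubation at 37 °C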
#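 Doses: one dose of 10 µM final / Material: E. coli BW25113 ΔtolC::kan, tolC deletion mutant strain / Buffer or medium: LB with kanamycin 50 µg/mL / Evaluation: percent growth inhibition / Detection: optical density read at 615 nm / Incubation: 37 °C, 20 h exposure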
# HePTP inh: blocks human HePTP tyrosine phosphatase; P35236; recombinant HePTP phosphatase activity, OD absorbance; inhibition, % at 20 µM; 0.64% of 110,000 active; in the data active = inhibition above about 50%;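 also: plate controls were vehicle for no effect and reference inhibitor for full effect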
# Target sequence (P35236 whole entry, looked up): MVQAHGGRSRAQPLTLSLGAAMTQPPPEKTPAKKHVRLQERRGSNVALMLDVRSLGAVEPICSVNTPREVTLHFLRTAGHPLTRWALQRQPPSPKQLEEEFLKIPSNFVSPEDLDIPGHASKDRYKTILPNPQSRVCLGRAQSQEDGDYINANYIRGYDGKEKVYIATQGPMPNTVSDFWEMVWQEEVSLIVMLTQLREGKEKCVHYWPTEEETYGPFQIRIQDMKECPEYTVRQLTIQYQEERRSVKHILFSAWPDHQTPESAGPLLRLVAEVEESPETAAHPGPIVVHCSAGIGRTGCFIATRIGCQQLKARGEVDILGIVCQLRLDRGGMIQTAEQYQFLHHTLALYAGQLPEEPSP
# Ecoli WT expand: blocks growth of wild type E. coli BW25113. OD600 absorbance. growth inhibition, % at 100 µM. 0.15% of 98,000 active. AID 710;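 active = growth inhibition above about 50% at one test dose, limit read from the data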;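 also: growth measured after 20 h incubation at 37 °C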
# PostGolgi ctrl: growth of the yeast control strain, post-Golgi counter-screen | 5% of 98,000 active | inhibition, % at 10 µM | efflux-deficient yeast background strain, growth absorbance A615, 16 h | AID 738
# PostGolgi yeast: growth inhibition of a yeast mutant, post-Golgi transport screen; AID 739; post-Golgi transport phenotypic cell assay; 0.9% of 98,000 active; inhibition, % at 10 µM;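 also: yeast cells grown in 1536-well plates; yeast grown about 18 h at 30C before absorbance read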
# PLAP activator: activates human placental alkaline phosphatase; P05187; 1.2% of 96,000 active; AID 696; activation fold at 20 µM; purified PLAP enzyme, luminescent substrate read-out; hits give high values; in the data active = activation fold above about 2
# An asterisk follows results filed as active; . = not tested or not shown. Rule as the data show it, unless noted: active = inhibition above about 30%; inactive = the rest.
SMILES,tolC growth inh,HePTP inh,Ecoli WT expand,PostGolgi ctrl,PostGolgi yeast,PLAP activator
O=C(Nc1cc(Cl)ccc1O)C1CCCO1 (stereo not given),-11.7,6.8,8.0,37.7*,-2.4,0.9
CN(C)CCCNC(=O)c1cc2c3ccccc3n(C)c2s1,.,.,5.0,0.5,1.4,1.2
Cc1nc2sc(C(c3cccc(F)c3)N3CCC(O)CC3)c(O)n2n1 (stereo not given),-17.7,9.2,3.0,17.2,6.9,0.9
CC(=O)NS(=O)(=O)c1cccnc1Nc1cccc(Cl)c1,.,.,0.0,-9.7,-3.5,1.2
COC(=O)COc1ccc(/C=N/NC(=O)CSc2nc(C)cc(C)n2)cc1,.,-10.3,.,.,.,.
Cc1ccc(OCC(=O)Nc2ccccc2-c2ccccc2)cc1,.,-7.6,16.0,46.1*,-5.0,.
CC(=O)C1=C(N2CCCCC2)CCC1=O,-20.5,6.0,4.0,31.8*,-0.9,0.8
CCOc1nc(Nc2ccc(OC)c(Cl)c2)nc(OCC)n1,.,.,-12.0,35.7*,14.1,1
CN1CCN(C(c2ccc(F)cc2)c2nnnn2Cc2cccs2)CC1 (stereo not given),-14.1,3.4,-5.0,4.8,2.5,1.6
COc1ccc(OC)c(/C=N/N=C2\NC(=O)C(C)S2)c1 (stereo not given),.,-15.4,.,.,.,.
CC1(C)Cc2c(C#N)c(NCCCO)nc(-c3ccccc3)c2CO1,16.1,-7.0,2.0,85.3*,-15.1,1.1
N/C(=N\c1nc2c(c(=O)[nH]1)CCCC2)Nc1ccccc1Sc1ccccc1,.,.,-14.0,12.1,0.7,2*
O=C(NCCN1CCOCC1)c1ccc2c(c1)N(Cc1ccccc1)CCS2,17.8,0.6,13.0,-2.9,5.7,1.8
CCCN(CCC)S(=O)(=O)c1ccc(C(=O)Nc2nnc(-c3cccc(OC)c3)o2)cc1,100.0*,7.4,.,.,.,.
COc1cccc(NC(=O)NCCCN2CCN(c3ccc(F)cc3)CC2)c1,1.3,7.9,14.0,2.1,8.6,1.1
COc1ccc(-c2nc(=S)c3c(n2Cc2ccccc2)CCCC3)cc1,.,7.9,.,.,.,.
Cc1cc(OCC(=O)Nc2sc3c(c2C#N)CCCC3)c(C(C)C)cc1Cl,.,-8.6,.,.,.,.
C=CCc1ccccc1OCC(O)CN1CCN(C(=O)OCC)CC1 (stereo not given),-3.5,7.4,-3.0,-2.1,-9.6,1.5
c1ccc(C2CCC(N3CCN(Cc4ccncc4)CC3)CC2)cc1 (stereo not given),.,-14.0,.,.,.,.
COCCNC(=O)C1(C)Oc2ccccc2NC1=O (stereo not given),.,.,2.0,-4.6,-9.8,1
O=C(c1ccccc1)N1CCCCC(Sc2nnc3ccccn23)C1=O (stereo not given),-6.4,4.2,-15.0,31.0*,-1.6,0.9
O=C(O)CCCCCN1C(=O)C(=O)/C(=C(/O)c2ccc(Cl)cc2)C1c1ccc([N+](=O)[O-])cc1 (stereo not given),.,-0.8,.,.,.,.
c1cncc(-c2nc(NCC3COc4ccccc4O3)c3ccccc3n2)c1 (stereo not given),.,.,-4.0,46.9*,1.1,0.8
C/C(=N/NC(=O)COc1cccc(Cl)c1)c1cccc([N+](=O)[O-])c1,.,9.8,.,.,.,.
COc1cc(CNc2ncn[nH]2)cc(Br)c1OC,-11.9,2.4,3.0,6.8,-27.9,2.5*
SMILES,tolC growth inh,HePTP inh,Ecoli WT expand,PostGolgi ctrl,PostGolgi yeast,PLAP activator
O=c1cc(-c2ccccc2)nc(N2CCOCC2)[nH]1,.,0.6,.,.,.,.
CCn1cc(C(=O)NC2CCCCC2C)c(=O)c2ccc(C)nc21 (stereo not given),100.0*,-2.7,92.0*,14.8,18.6,1.1
C=CCSC1=C(C#N)C(c2ccc(C(C)C)cc2)CC(=O)N1 (stereo not given),36.6,8.4,9.0,38.4*,-2.2,1.2
CCCC1CCc2c(sc(N)c2C(N)=O)C1 (stereo not given),.,-7.6,9.0,8.3,31.5*,1.5
Cc1ccc(C2=Nc3ccccc3NC(C)(c3ccc(C)o3)C2)o1 (stereo not given),25.8,-10.0,9.0,55.3*,-10.9,1.3
COc1ccc(OC)c(-n2c(SCC(=O)N3CCc4ccccc43)nc3c(c2=O)SCC3)c1,2.1,-2.0,-15.0,41.4*,8.6,.
CCNC(=S)NNC(=O)c1ccccc1OC(F)F,.,.,0.0,-2.3,4.3,2.9*
Cc1ccc(-n2nc3cc(C)c(NC(=O)c4ccc(Cl)cc4Cl)cc3n2)cc1,.,-8.6,.,.,.,.
CC1(C)CC(=O)c2cnn(-c3nc4ccccc4[nH]3)c2C1,5.1,-2.0,7.0,18.9,1.6,2.1*
Cc1cccc(OCC(=O)N2CCCC2)c1,.,10.5,.,.,.,.
CCc1[nH]nc2c1C1(CCN(C(=O)c3ccccc3)CC1)C(C#N)=C(N)O2,-8.4,5.5,5.0,5.9,-3.4,1.5
O=C(NCCc1ccccc1)c1cnn2c(C(F)F)cc(C3CC3)nc12,49.9,7.5,3.0,39.0*,18.2,1
N#CC1=C(N)OC2=C(C(=O)CCC2)C1c1ccc(OC(=O)N2CCOCC2)cc1 (stereo not given),-14.4,4.6,3.0,37.6*,-9.3,1.4
CC(C)CC(c1nnnn1C1CCCCC1)N1CCN(c2ncccn2)CC1 (stereo not given),-1.5,3.5,7.0,83.5*,53.0*,1.7
O=C(Nc1ccc(Oc2ccc(NC(=O)C3CCCCC3)cc2)cc1)C1CCCCC1,.,-8.6,.,.,.,.
N#Cc1c(/N=C/N2CCCC2)sc2c1CCCC2,.,2.5,.,.,.,.
Cc1cc2nc(-c3cc(NC(=O)c4cc5ccccc5o4)ccc3O)oc2cc1C,.,5.7,.,.,.,.
O=C(c1ccc(Cl)cc1)c1oc2ccccc2c1CS(=O)(=O)c1ccccc1,.,.,-19.0,31.4*,2.3,0.9
CCOC(=O)N1CCc2c(sc(NC(=O)c3ccc(S(=O)(=O)N4CCCC4)cc3)c2C#N)C1,26.9,11.4,0.0,10.4,6.9,.
CN1C(=O)C2(Oc3ccccc3C3CC(c4ccccc4)=NN32)c2ccccc21 (stereo not given),.,.,-11.0,51.3*,-5.5,1
Cc1nonc1OC(C)CNc1ccc([N+](=O)[O-])cc1 (stereo not given),.,.,7.0,35.1*,-1.1,1
O=C(Cc1ccc(F)cc1)Nc1cccc2ccccc12,.,103.3*,.,.,.,.
Cc1ccc(S(=O)(=O)N2CCN(c3ccc4nnc(-c5ccccc5)n4n3)CC2)cc1,.,.,1.0,34.2*,-10.0,1.5
CCC(C(=O)c1ccc(O)cc1)c1ccccc1 (stereo not given),22.5,1.5,14.0,35.9*,1.4,1
CCOc1ccc(-c2nnc(NC(=O)Nc3ccccc3)s2)cc1,.,-3.7,.,.,.,.
SMILES,tolC growth inh,HePTP inh,Ecoli WT expand,PostGolgi ctrl,PostGolgi yeast,PLAP activator
O=C(NCc1ccccc1)C(c1cccs1)N(Cc1cccs1)C(=O)c1cnccn1 (stereo not given),.,.,5.0,4.4,-7.3,1.1
c1cncc(-c2nn3c(Cn4nnc5ccccc54)nnc3s2)c1,-1.9,4.7,-5.0,28.2,6.1,1.1
NC(=O)c1cccc(NC(=O)c2ccc(-c3ccccc3)cc2)c1,.,-29.1,.,.,.,.
COC(=O)c1cc(CSc2nc3ccc(C)cc3[nH]2)oc1C,73.2*,1.2,.,.,.,1.5
Cc1cccc(NS(=O)(=O)c2cc(C(=O)NCCC3=CCCCC3)ccc2Cl)c1,.,.,1.0,35.0*,7.1,1
CN1C(=O)NC(c2cccc(O)c2)C(C(=O)c2cccs2)C1(O)C(F)(F)F (stereo not given),42.4,0.2,75.0*,2.7,-10.5,1
